In ChEMBL document CHEMBL4257488, “Synthesis and evaluation of nuciferine and roemerine enantiomers as 5-HT2 and α1 receptor antagonists” (Medchemcomm, 2018):

Key:
Homo sapiens [1] = species on record: Homo sapiens; assay: Selectivity ratio of Kb for human adrenergic alpha1D receptor to Kb for human adrenergic alpha1B receptor
Outline: (§1)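 Ratio of the Kb at receptor Y to the Kb at receptor X. Each Kb came from TGFα-shedding antagonist curves in transfected HEK293 cells, converted from IC50 with the modified Gaddum equation IC50/([A]/EC50 − 1).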

Homo sapiens [2] = species on record: Homo sapiens; assay: Selectivity ratio of Kb for human adrenergic alpha1A receptor to Kb for human 5-HT2A receptor; outline: as §1
[3] = molecular target: T1, Alpha-1A adrenergic receptor (Homo sapiens) (UniProt P35348); assay: Antagonist activity at human adrenergic alpha1A receptor expressed in HEK293 cells assessed as inhibition of noradrenaline-induced receptor activation preincubated for 15 mins followed by noradrenaline addition and measured after 1 hr by TGFalpha shedding assay
T1 sequence (whole entry): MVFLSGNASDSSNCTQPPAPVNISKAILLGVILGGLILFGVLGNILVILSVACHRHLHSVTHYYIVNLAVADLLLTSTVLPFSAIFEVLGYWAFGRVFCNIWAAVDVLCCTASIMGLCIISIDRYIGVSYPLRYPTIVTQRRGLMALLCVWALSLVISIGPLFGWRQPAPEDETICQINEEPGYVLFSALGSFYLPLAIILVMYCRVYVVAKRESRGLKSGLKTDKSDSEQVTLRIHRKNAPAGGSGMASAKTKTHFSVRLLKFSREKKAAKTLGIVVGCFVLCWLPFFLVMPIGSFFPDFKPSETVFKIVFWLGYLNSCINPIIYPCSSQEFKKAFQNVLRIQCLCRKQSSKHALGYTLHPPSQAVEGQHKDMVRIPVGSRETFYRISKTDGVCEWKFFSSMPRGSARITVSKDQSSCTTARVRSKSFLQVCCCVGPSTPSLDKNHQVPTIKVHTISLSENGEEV

[4] = molecular target: 5-hydroxytryptamine receptor 2A (Homo sapiens) (UniProt P28223); assay: Antagonist activity at human 5-HT2A receptor expressed in HEK293 cells assessed as inhibition of serotonin-induced receptor activation preincubated for 15 mins followed by serotonin addition and measured after 1 hr by TGFalpha shedding assay; type: functional, cell-based
Outline: (§2)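 HEK293 cells were co-transfected with the receptor construct and alkaline phosphatase-tagged TGFα, then seeded in HBSS. Cells were pretreated 15 min with compound (0.1 nM–30 µM final), then given serotonin at final 1 µM (5-HT2A) or 0.1 µM (5-HT2B, 5-HT2C) for 1 h at 37 °C. Kb came from IC50 via the modified Gaddum equation.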

Homo sapiens [5] = species on record: Homo sapiens; assay: Selectivity ratio of Kb for human adrenergic alpha1D receptor to Kb for human adrenergic alpha1A receptor; outline: as §1
Homo sapiens [6] = species on record: Homo sapiens; assay: Selectivity ratio of Kb for human 5-HT2B receptor to Kb for human 5-HT2A receptor; outline: as §1
[7] = molecular target: Serotonin 2 receptors; 5-HT2a & 5-HT2c (Homo sapiens) (UniProt P28223+P28335); assay: Selectivity ratio of Kb for human 5-HT2C receptor to Kb for human 5-HT2A receptor; outline: as §1
Homo sapiens [8] = species on record: Homo sapiens; assay: Selectivity ratio of Kb for human adrenergic alpha1B receptor to Kb for human adrenergic alpha1A receptor; outline: as §1
[9] = molecular target: T2, 5-hydroxytryptamine receptor 2C (Homo sapiens) (UniProt P28335); assay: Antagonist activity at human 5-HT2C receptor expressed in HEK293 cells assessed as inhibition of serotonin-induced receptor activation preincubated for 15 mins followed by serotonin addition and measured after 1 hr by TGFalpha shedding assay; type: functional, cell-based
T2 sequence (whole entry): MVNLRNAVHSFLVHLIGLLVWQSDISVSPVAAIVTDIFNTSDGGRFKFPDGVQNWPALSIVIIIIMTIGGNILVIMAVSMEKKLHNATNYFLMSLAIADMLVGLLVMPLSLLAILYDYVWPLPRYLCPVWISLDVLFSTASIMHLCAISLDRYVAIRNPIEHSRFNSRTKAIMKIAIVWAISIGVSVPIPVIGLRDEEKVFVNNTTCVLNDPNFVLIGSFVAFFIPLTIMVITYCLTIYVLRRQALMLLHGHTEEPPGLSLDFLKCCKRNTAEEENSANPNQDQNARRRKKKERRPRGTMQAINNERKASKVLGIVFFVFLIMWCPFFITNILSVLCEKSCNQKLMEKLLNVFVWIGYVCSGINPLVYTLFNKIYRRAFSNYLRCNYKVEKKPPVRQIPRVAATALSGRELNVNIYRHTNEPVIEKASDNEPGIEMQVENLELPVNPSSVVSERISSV
Outline: as §2, with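 “°C. Readout was supernatant/total AP activity (p-nitrophenol, 405 nm), normalised to maximal agonist response, in triplicate.” for “°C.”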

[10] = molecular target: 5-hydroxytryptamine receptor 2B (Homo sapiens) (UniProt P41595); assay: Antagonist activity at human 5-HT2B receptor expressed in HEK293 cells assessed as inhibition of serotonin-induced receptor activation preincubated for 15 mins followed by serotonin addition and measured after 1 hr by TGFalpha shedding assay; type: functional, cell-based; outline: as §2
[11] = molecular target: T3, Alpha-1D adrenergic receptor (Homo sapiens) (UniProt P25100); assay: Antagonist activity at human adrenergic alpha1D receptor expressed in HEK293 cells assessed as inhibition of noradrenaline-induced receptor activation preincubated for 15 mins followed by noradrenaline addition and measured after 1 hr by TGFalpha shedding assay
T3 sequence (whole entry): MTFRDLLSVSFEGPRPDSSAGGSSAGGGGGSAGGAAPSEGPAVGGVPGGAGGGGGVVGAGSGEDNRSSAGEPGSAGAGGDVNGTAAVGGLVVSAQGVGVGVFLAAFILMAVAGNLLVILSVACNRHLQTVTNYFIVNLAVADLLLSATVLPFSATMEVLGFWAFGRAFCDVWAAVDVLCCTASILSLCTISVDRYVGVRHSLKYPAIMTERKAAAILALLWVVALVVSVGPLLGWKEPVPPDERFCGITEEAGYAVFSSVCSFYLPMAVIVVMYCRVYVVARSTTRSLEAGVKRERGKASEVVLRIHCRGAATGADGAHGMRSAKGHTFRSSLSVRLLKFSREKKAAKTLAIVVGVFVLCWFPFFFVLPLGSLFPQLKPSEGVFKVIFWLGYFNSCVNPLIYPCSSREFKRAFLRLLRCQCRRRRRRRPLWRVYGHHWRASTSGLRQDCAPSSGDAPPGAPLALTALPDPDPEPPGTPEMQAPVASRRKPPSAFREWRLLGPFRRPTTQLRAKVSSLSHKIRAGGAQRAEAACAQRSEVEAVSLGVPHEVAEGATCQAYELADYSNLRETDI

[12] = molecular target: T4, Alpha-1B adrenergic receptor (Homo sapiens) (UniProt P35368); assay: Antagonist activity at human adrenergic alpha1B receptor expressed in HEK293 cells assessed as inhibition of noradrenaline-induced receptor activation preincubated for 15 mins followed by noradrenaline addition and measured after 1 hr by TGFalpha shedding assay
T4 sequence (whole entry): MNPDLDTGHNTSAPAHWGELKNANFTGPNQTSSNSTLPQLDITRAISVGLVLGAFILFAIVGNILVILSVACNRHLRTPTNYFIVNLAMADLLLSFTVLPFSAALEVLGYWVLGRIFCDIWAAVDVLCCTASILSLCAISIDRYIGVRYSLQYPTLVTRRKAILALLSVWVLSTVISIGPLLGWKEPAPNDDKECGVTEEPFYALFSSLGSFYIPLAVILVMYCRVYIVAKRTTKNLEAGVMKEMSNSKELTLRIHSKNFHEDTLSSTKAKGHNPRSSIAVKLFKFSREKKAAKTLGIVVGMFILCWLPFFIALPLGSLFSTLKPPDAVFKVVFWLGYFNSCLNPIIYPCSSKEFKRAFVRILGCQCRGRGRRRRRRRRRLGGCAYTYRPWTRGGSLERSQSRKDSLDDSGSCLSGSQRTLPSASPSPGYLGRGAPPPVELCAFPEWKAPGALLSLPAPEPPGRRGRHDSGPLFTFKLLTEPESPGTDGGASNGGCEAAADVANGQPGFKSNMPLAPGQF

Homo sapiens [13] = species on record: Homo sapiens; assay: Selectivity ratio of Kb for human 5-HT2B receptor to Kb for human 5-HT2C receptor; outline: as §1
[14] = molecular target: T5, Alpha-1A adrenergic receptor (Homo sapiens, UniProt P35348); assay: Displacement of [125I]-HEAT from human adrenergic alpha1A receptor expressed in rat-1 cells; type: cell-based
T5 sequence (P35348 whole entry): T1 sequence (whole entry)

Homo sapiens [15] = species on record: Homo sapiens; assay: Selectivity ratio of Kb for human adrenergic alpha1B receptor to Kb for human 5-HT2C receptor; outline: as §1
Homo sapiens [16] = species on record: Homo sapiens; assay: Selectivity ratio of Kb for human adrenergic alpha1A receptor to Kb for human 5-HT2C receptor; outline: as §1
[17] = molecular target: T6, Alpha-1B adrenergic receptor (Homo sapiens, UniProt P35368); assay: Displacement of [125I]-HEAT from human adrenergic alpha1B receptor expressed in rat-1 cells; type: cell-based
T6 sequence (P35368 whole entry): T4 sequence (whole entry)

Homo sapiens [18] = species on record: Homo sapiens; assay: Selectivity ratio of Kb for human adrenergic alpha1B receptor to Kb for human 5-HT2A receptor; outline: as §1
Homo sapiens [19] = species on record: Homo sapiens; assay: Selectivity ratio of Kb for human adrenergic alpha1D receptor to Kb for human 5-HT2A receptor; outline: as §1
[20] = molecular target: T7, Alpha-1D adrenergic receptor (Homo sapiens, UniProt P25100); assay: Displacement of [125I]-HEAT from human adrenergic alpha1D receptor expressed in rat-1 cells; type: cell-based
T7 sequence (P25100 whole entry): T3 sequence (whole entry)

Homo sapiens [21] = species on record: Homo sapiens; assay: Selectivity ratio of Kb for human adrenergic alpha1D receptor to Kb for human 5-HT2C receptor; outline: as §1

Sequence of 5-hydroxytryptamine receptor 2B (Homo sapiens) (P41595 whole entry): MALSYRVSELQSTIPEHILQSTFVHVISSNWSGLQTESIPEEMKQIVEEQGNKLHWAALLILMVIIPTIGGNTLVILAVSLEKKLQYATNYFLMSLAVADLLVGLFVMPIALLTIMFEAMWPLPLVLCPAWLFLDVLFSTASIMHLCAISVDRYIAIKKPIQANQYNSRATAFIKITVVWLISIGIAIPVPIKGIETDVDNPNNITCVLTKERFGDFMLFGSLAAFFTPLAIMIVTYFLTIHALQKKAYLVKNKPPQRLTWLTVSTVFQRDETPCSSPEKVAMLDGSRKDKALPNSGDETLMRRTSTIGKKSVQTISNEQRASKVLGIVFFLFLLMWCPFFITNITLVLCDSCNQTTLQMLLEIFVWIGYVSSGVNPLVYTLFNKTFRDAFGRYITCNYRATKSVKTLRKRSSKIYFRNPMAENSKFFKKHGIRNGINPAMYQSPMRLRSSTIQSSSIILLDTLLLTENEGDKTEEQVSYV
Sequence of 5-hydroxytryptamine receptor 2A (Homo sapiens) (P28223 whole entry): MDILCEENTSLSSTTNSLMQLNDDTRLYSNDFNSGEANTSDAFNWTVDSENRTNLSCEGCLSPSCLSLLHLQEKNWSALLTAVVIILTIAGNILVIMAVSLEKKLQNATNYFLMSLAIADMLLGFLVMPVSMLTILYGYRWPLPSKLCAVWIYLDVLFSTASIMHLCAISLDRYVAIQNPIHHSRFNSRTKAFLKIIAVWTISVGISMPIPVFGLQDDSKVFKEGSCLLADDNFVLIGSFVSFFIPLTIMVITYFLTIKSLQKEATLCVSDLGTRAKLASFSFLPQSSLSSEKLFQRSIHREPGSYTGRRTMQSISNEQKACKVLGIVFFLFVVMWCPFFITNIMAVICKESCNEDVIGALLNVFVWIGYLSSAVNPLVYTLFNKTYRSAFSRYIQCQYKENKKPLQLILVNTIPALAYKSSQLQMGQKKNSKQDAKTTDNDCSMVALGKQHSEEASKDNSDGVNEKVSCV
Sequence of Serotonin 2 receptors; 5-HT2a & 5-HT2c (Homo sapiens) (P28223 whole entry, looked up, one chain of several): as the sequence (P28223 whole entry) above

Row | SMILES | Selectivity ratio (Homo sapiens [1]) | Selectivity ratio (Homo sapiens [2]) | Kb [3] [nM] | pKb [3] | Kb [4] [nM] | pKb [4] | Selectivity ratio (Homo sapiens [5]) | Selectivity ratio (Homo sapiens [6]) | Selectivity ratio [7] | Selectivity ratio (Homo sapiens [8]) | Kb [9] [nM] | pKb [9] | Kb [10] [nM] | pKb [10] | Kb [11] [nM] | pKb [11] | Kb [12] [nM] | pKb [12] | Selectivity ratio (Homo sapiens [13]) | also measured
1 | COc1cc2c3c(c1OC)-c1ccccc1C[C@@H]3N(C)CC2 | 0.4 | 1 | 67.1 | 6.91 to 7.17 | 84.3 | 6.85 to 7.07 | 2 | 0.5 | 0.4 | 5 | 30.9 | 7.51 | 41.7 | 7.38 | 116 | 6.94 | 316 | 6.5 | 1 | 
2 | COc1cc2c3c(c1OC)-c1ccccc1C[C@H]3N(C)CC2 | 3 | 1 | 37.8 | 7.31 to 7.42 | 65.3 | 7.18 to 7.26 | 4 | 0.5 | 0.6 | 2 | 36.4 | 7.44 | 31 | 7.51 | 165 | 6.78 | 60.6 | 7.22 | 1 | 
3 | CN1CCc2cc3c(c4c2[C@H]1Cc1ccccc1-4)OCO3 | 0.2 | 32 | 338 | 6.38 to 6.47 | 10.8 | 7.88 to 7.97 | 0.1 | 8 | 1 | 0.8 | 15.1 | 7.82 | 84 | 7.08 | 46 | 7.34 | 266 | 6.57 | 6 | Ki [14]: 251 nM; Selectivity ratio (Homo sapiens [15]): 18 to 32; Selectivity ratio (Homo sapiens [16]): 18 to 32; Ki [17]: 3160 nM; Selectivity ratio (Homo sapiens [18]): 18 to 32; Selectivity ratio (Homo sapiens [19]): 3 to 4; Ki [20]: 631 nM; Selectivity ratio (Homo sapiens [21]): 3 to 4
4 | CN1CCc2cc3c(c4c2[C@@H]1Cc1ccccc1-4)OCO3 | 0.6 | 3 | 86 | 6.62 to 7.07 | 42.9 | 7.06 to 7.37 | 1 | 2 | 2 | 2 | 76.9 | 7.12 | 92.7 | 7.03 | 92.2 | 7.04 | 154 | 6.81 | 1 | 
